The subject of series [1] is Rattus norvegicus. Put plainly: Antihyperalgesic effect in Sprague-Dawley rat model of monosodium iodoacetate-induced osteoarthritis assessed as withdrawal threshold at 3 mg/kg, ip administered 14 days post MIA challenge measured after 60 mins by paw pressure test (reference value: 36.1 +/- 3.5 g). The class given is functional. Summed up: (§1)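 Male Sprague–Dawley rats (200–250 g). MIA (2 mg/25 µL) was injected into the left tibiotarsal joint on day 0 under 2% isoflurane; controls received 25 µL saline. On day 14 compound or vehicle was given at time 0. Paw pressure threshold (g) was read with an analgesimeter using a blunt conical probe on the dorsal paw at 30, 60, 90 and 120 min. Mean ± s.e.m., 6 rats.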

Series [2] deals with Rattus norvegicus. Put plainly: Antihyperalgesic activity in Sprague-Dawley rat model of carrageenan-induced inflammatory pain assessed as paw pressure threshold at 20 mg/kg, po administered 2 hrs post carrageenan challenge measured after 120 mins by paw pressure test (reference value: 34.5 +/- 4.4 g).
The test system of series [3] is Mus musculus. The experiment in a line: Antinociceptive activity in CD1 albino mouse model of acetic acid-induced visceral pain assessed as number of writhes at 10 mg/kg, po pretreated for 60 mins before acetic acid challenge measured after 5 mins (reference value: 32.5 +/- 2.4). The series is classed as functional.
In series [4] the test system is Rattus norvegicus. The experiment in a line: Antihyperalgesic activity in Sprague-Dawley rat model of carrageenan-induced inflammatory pain assessed as paw pressure threshold at 3 mg/kg, po administered 2 hrs post carrageenan challenge measured after 30 mins by paw pressure test (reference value: 34.1 +/- 2.3 g).
Series [5] concerns Mus musculus. The experiment in a line: Antinociceptive activity in CD1 albino mouse model of acetic acid-induced visceral pain assessed as number of writhes at 20 mg/kg, po pretreated for 30 mins before acetic acid challenge measured after 5 mins (reference value: 30.5 +/- 1.7). The class given is functional.
Series [6] deals with Rattus norvegicus. The experiment in a line: Antihyperalgesic effect in Sprague-Dawley rat model of monosodium iodoacetate-induced osteoarthritis assessed as withdrawal threshold at 20 mg/kg, ip administered 14 days post MIA challenge measured after 120 mins by paw pressure test (reference value: 39.2 +/- 4 g). The series is classed as functional. Summed up:
as §1

Series [7] has as its system Rattus norvegicus. The experiment in a line: Antiinflammatory activity in Sprague-Dawley rat model of carrageenan-induced […] at 10 mg/kg, po administered 2 hrs post carrageenan challenge measured after 120 mins by […] (reference value: 34.5 +/- 4.4 ml). The class given is functional. (The carrageenan paw model is a standard test of acute inflammation.)

Series [8] concerns the target T1, Prostaglandin G/H synthase 2 (Mus musculus, UniProt Q05769).
T1 sequence (Q05769 whole entry): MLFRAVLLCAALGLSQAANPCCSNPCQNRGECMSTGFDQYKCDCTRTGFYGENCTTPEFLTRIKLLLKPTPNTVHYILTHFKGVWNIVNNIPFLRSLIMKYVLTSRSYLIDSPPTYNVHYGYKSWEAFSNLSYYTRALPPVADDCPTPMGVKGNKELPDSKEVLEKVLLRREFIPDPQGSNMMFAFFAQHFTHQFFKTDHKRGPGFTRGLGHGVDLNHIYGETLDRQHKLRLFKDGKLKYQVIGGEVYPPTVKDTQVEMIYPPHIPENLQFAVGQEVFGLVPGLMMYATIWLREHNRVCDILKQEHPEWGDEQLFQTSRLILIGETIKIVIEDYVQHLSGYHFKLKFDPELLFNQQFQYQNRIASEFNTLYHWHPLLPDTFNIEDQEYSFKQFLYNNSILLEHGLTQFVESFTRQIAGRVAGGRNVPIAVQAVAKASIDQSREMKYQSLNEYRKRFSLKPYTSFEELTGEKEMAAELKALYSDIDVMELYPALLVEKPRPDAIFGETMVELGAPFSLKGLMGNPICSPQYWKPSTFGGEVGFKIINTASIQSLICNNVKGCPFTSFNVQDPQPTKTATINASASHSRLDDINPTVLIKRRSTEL
Put plainly: Inhibition of COX-2 in mouse J774 cells assessed as reduction in LPS-induced PGE2 level incubated for 24 hrs by radio immunoassay. The class given is cell-based. The method in brief:
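Murine J774 macrophages were stimulated for 24 h with E. coli LPS (10 µg/mL) to induce COX-2, with or without compound (0.001–10 µM). Supernatant PGE2 was measured by RIA as % inhibition of production versus control; triplicate wells, mean of three experiments, IC50 from a sigmoidal variable-slope fit.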

The species entered for series [9] is Mus musculus. Put plainly: Selectivity ratio of IC50 for mouse COX-1 to IC50 for mouse COX-2. The method in brief:
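In J774 cells, the ratio was taken as COX-1 IC50 over COX-2 IC50. COX-1 activity: 15 min compound pretreatment, then 30 min with 15 µM arachidonic acid. COX-2 activity: 24 h LPS (10 µg/mL) induction with compound. PGE2 was measured by RIA in both; IC50 values came from sigmoidal fits of three experiments.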

Series [10] relates to Rattus norvegicus. Put plainly: Antiinflammatory activity in Sprague-Dawley rat model of carrageenan-induced […] at 10 mg/kg, po administered 2 hrs post carrageenan challenge measured after 30 mins by […] (reference value: 34.1 +/- 2.3 ml). The class given is functional.
In series [11] the test system is Rattus norvegicus. Put plainly: Antihyperalgesic effect in Sprague-Dawley rat model of monosodium iodoacetate-induced osteoarthritis assessed as withdrawal threshold at 3 mg/kg, ip administered 14 days post MIA challenge measured after 30 mins by paw pressure test (reference value: 37.8 +/- 3.3 g). The series is classed as functional. The method in brief:
as §1

Series [12] concerns HaCaT. Put plainly: Cytotoxicity against human HaCaT cells at 1 to 50 uM after 24 hrs by LDH release assay. The class given is cell-based. The method in brief:
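HaCaT cells were grown in high-glucose DMEM with 10% FBS to 80% confluency. They were exposed 24 h to compound at 1–50 µM (final DMSO ≤0.1%). LDH release was expressed as a percentage of Triton X-100 lysis (100%); mean of three experiments.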
On the technique in general: LDH in the medium is a marker of cell lysis.

In series [13] the test system is Rattus norvegicus. Put plainly: Antiinflammatory activity in Sprague-Dawley rat model of carrageenan-induced paw edema assessed as paw volume at 3 mg/kg, po administered 2 hrs post carrageenan challenge measured after 120 mins by plethysmometry (reference value: 34.5 +/- 4.4 ml). The class given is functional.
Series [14] deals with Rattus norvegicus. The experiment in a line: Antiinflammatory activity in Sprague-Dawley rat model of carrageenan-induced paw edema assessed as volume of paw edema at 3 mg/kg, po administered 2 hrs post carrageenan challenge measured after 60 mins by plethysmometry (reference value: 2.73 +/- 0.07 ml). The series is classed as functional.
The subject of series [15] is Rattus norvegicus. Put plainly: Antiinflammatory activity in Sprague-Dawley rat model of carrageenan-induced paw edema assessed as paw volume at 10 mg/kg, po administered 2 hrs post carrageenan challenge measured after 90 mins by plethysmometry (reference value: 37.2 +/- 3.4 ml). The series is classed as functional.
For series [16], the system named is Rattus norvegicus. Put plainly: Antihyperalgesic effect in Sprague-Dawley rat model of monosodium iodoacetate-induced osteoarthritis assessed as withdrawal threshold at 20 mg/kg, ip administered 14 days post MIA challenge measured after 30 mins by paw pressure test (reference value: 37.8 +/- 3.3 g). The series is classed as functional. The method in brief: as §1

Series [17] relates to Rattus norvegicus. The experiment in a line: Antihyperalgesic activity in Sprague-Dawley rat model of carrageenan-induced inflammatory pain assessed as paw pressure threshold at 20 mg/kg, po administered 2 hrs post carrageenan challenge measured after 90 mins by paw pressure test (reference value: 37.2 +/- 3.4 g).
The test system of series [18] is Mus musculus. The experiment in a line: Antinociceptive activity in CD1 albino mouse model of acetic acid-induced visceral pain assessed as number of writhes at 20 mg/kg, po pretreated for 60 mins before acetic acid challenge measured after 5 mins (reference value: 32.5 +/- 2.4). The series is classed as functional.

The record followed here is ChEMBL document CHEMBL3758101, “Synthesis and biological evaluation of fluorinated 1,5-diarylpyrrole-3-alkoxyethyl ether derivatives as selective COX-2 inhibitors endowed with anti-inflammatory activity” (Eur J Med Chem, 2016).

As usually defined, the IC50 is the concentration that inhibits the measured activity by half. On to `Cc1c(CCOCCCF)cc(-c2ccc(S(C)(=O)=O)cc2)n1-c1ccc(F)cc1`, for which the Activity amounted to 45.4 g in [1]; 35.5 g in [2]; 17.7 in series [3]; 45.2 g in series [4]; 10.7 in [5]; 37.1 g in [6]. Further, the Activity in series [7] was 38.1 g; in series [10], 51.7 g; in series [11] it was 47.9 g; in series [12], “Non-toxic”; in series [13], 36.2 g; in series [14], 2.38 mL. Also, the Activity in series [15] came out at 47.2 g; in series [16] it was 51.3 g; in [17] it was 44.9 g; in [18], 16.9. Moreover, in series [8], the IC50 was 7 nM. Also, in series [9], the Ratio IC50 was over 14300.
